Assay results reported in ChEMBL document CHEMBL1128396, “Synthesis and biological evaluation of a series of new parenteral optically active 3-[[(N-alkylpyridinium-4'-yl)thio]methyl]-2-oxaisocephems” (1995).
In brackets after ≈: the same amount, converted by molar mass.

Legend:
Assay type in all cases: functional
Escherichia coli = assay: Antibacterial activity was determined against Escherichia coli NIHJ JC-2 (Gram-negative)
How it was run: (§1)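 2-fold agar dilution on Müller-Hinton agar. Overnight broth cultures were diluted to about 10^6 CFU/mL, and 10^4 CFU/spot was applied to plates with graded drug concentrations. Plates were incubated 18 h at 37 °C.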

Enterococcus faecalis [1] = assay: Antibacterial activity was determined against Enterococcus faecalis ATCC 21212 (Gram-positive); how it was run: as §1
Klebsiella pneumoniae = assay: Antibacterial activity was determined against Klebsiella pneumoniae NCTC 9632 (Gram-negative); how it was run: as §1
Pseudomonas aeruginosa = assay: Antibacterial activity was determined against Pseudomonas aeruginosa ATCC 10145 (Gram-negative); how it was run: as §1
Staphylococcus aureus [2] = assay: Antibacterial activity was determined against Methicillin-resistant Staphylococcus aureus (MRSA) 5038 (Gram-positive)
Staphylococcus aureus [3] = assay: Antibacterial activity was determined against Staphylococcus aureus FDA 209P (Gram-positive); how it was run: as §1
Serratia marcescens = assay: Antibacterial activity was determined against Serratia marcescens ATCC 12648 (Gram-negative); how it was run: as §1
[4] = test system: Staphylococcus epidermidis; assay: Antibacterial activity was determined against Staphylococcus epidermidis ATCC 12228 (Gram-positive); how it was run: as §1
Enterococcus faecalis [5] = assay: In vitro antibacterial activity against clinical isolates Enterococcus faecalis was determined; how it was run: as §1
Mus musculus [6] = assay: Antibacterial activity was determined against MRSA 5120 at a challenge dose of 7.6*10e7 (cells/mouse) administered subcutaneously; settings: sc
How it was run: (§2)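 Cultures were grown overnight at 37 °C in tryptic soy broth (S. aureus, MRSA, E. faecalis) or Müller-Hinton broth (E. coli, S. pneumoniae). Graded doses were given subcutaneously 1 h post-infection. ED50 was calculated by probit from day-7 survival, with 95% confidence limits.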

Mus musculus [7] = assay: Antibacterial activity was determined against Staphylococcus aureus Smith at a challenge dose of 1.32*10e7 (cells/mouse) administered subcutaneously; settings: sc; how it was run: as §2
Mus musculus [8] = assay: Antibacterial activity was determined against Streptococcus pneumoniae C 0096 at a challenge dose of 1.60*10e2 (cells/mouse) administered subcutaneously; settings: sc; how it was run: as §2
Mus musculus [9] = assay: Antibacterial activity was determined against Escherichia coli 29 at a challenge dose of 1.35*10e6 (cells/mouse) administered subcutaneously; settings: sc; how it was run: as §2
Mus musculus [10] = assay: Antibacterial activity was determined against Enterococcus faecalis C 0063 at a challenge dose of 7.00*10e7 (cells/mouse) administered subcutaneously; settings: sc; how it was run: as §2
Staphylococcus aureus [11] = assay: In vitro antibacterial activity against clinical isolates methicillin-resistant Staphylococcus aureus was determined
How it was run: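 2-fold agar dilution on Müller-Hinton agar. Overnight broth cultures were diluted to about 10^6 CFU/mL, and 10^4 CFU/spot was applied to plates with graded drug concentrations.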

Staphylococcus aureus [12] = assay: […] was determined against MRSA 5120
Streptococcus pneumoniae = assay: In vitro antibacterial activity against clinical isolates Ampicillin-insensitive Streptococcus pneumoniae was determined; how it was run: as §1
Mus musculus [13] = assay: Antibacterial activity was determined against MRSA 5038 at a challenge dose of 1.00*10e7 (cells/mouse) administered subcutaneously; settings: sc; how it was run: as §2
Mus musculus [14] = assay: Antibacterial activity was determined against MRSA 5129 at a challenge dose of 1.38*10e8 (cells/mouse) administered subcutaneously; settings: sc
How it was run: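 Male ICR mice (~20 g, 10 per dose group) were challenged intraperitoneally with 0.5 mL of about 10-100 times the LD50. Inoculum was an overnight 37 °C tryptic soy broth culture suspended in fresh broth with 5% gastric mucin. Various subcutaneous doses were given 1 h post-infection. Survivors were counted on day 7, and ED50 with 95% confidence limits was derived by probit.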

Staphylococcus aureus [15] = assay: […] was determined against MRSA 5129
Mus musculus [16] = assay: Antibacterial activity was determined against Staphylococcus aureus Smith at a challenge dose of 1.32*10e7 (cells/mouse) (sc) administered; how it was run: as §2

Structure (SMILES)	MIC (Escherichia coli) [µg/mL]	MIC (Enterococcus faecalis [1]) [µg/mL]	MIC (Klebsiella pneumoniae) [µg/mL]	MIC (Pseudomonas aeruginosa) [µg/mL]	MIC (Staphylococcus aureus [2]) [µg/mL]	MIC (Staphylococcus aureus [3]) [µg/mL]	MIC (Serratia marcescens) [µg/mL]	MIC [4] [µg/mL]	further results
CC(C)=CC[n+]1ccc(SCC2=C(C(=O)O)N3C(=O)[C@@H](NC(=O)/C(=N\OC4CCCC4)c4csc(N)n4)[C@H]3CO2)cc1.O=S(=O)([O-])O	0.78	1.56	0.78	12.5	12.5	0.2	1.56	0.2	–
CN(C)C(=O)C[n+]1ccc(SCC2=C(C(=O)O)N3C(=O)[C@@H](NC(=O)/C(=N\OC4CCCC4)c4csc(N)n4)[C@H]3CO2)cc1.O=S(=O)([O-])O	0.78	1.56	0.78	12.5	12.5	0.2	1.56	0.39	–
N#CC[n+]1ccc(SCC2=C(C(=O)O)N3C(=O)[C@@H](NC(=O)/C(=N\OC4CCCC4)c4csc(N)n4)[C@H]3CO2)cc1.O=S(=O)([O-])O	0.39	1.56	0.39	6.25	12.5	0.2	1.56	0.2	–
CCC(=O)C[n+]1ccc(SCC2=C(C(=O)O)N3C(=O)[C@@H](NC(=O)/C(=N\OC4CCCC4)c4csc(N)n4)[C@H]3CO2)cc1.O=S(=O)([O-])O	0.39	1.56	0.39	6.25	6.25	0.2	1.56	0.2	MIC50 (Enterococcus faecalis [5]): 3.13 µg/mL; MIC80 (Enterococcus faecalis [5]): 3.13 µg/mL; MIC90 (Enterococcus faecalis [5]): 6.25 µg/mL; ED50 (Mus musculus [6]): 1 mg/kg; ED50 (Mus musculus [7]): 0.22 mg/kg; ED50 (Mus musculus [8]): 0.56 mg/kg; ED50 (Mus musculus [9]): 0.15 mg/kg; ED50 (Mus musculus [10]): 5.23 mg/kg; MIC50 (Staphylococcus aureus [11]): 6.25 µg/mL; MIC80 (Staphylococcus aureus [11]): 6.25 µg/mL; MIC90 (Staphylococcus aureus [11]): 6.25 µg/mL; MIC (Staphylococcus aureus [12]): 6.25 µg/mL; MIC50 (Streptococcus pneumoniae): 0.025 µg/mL; MIC80 (Streptococcus pneumoniae): 0.05 µg/mL; MIC90 (Streptococcus pneumoniae): 0.05 µg/mL
CC1(C)S[C@@H]2[C@H](NC(=O)[C@H](N)c3ccccc3)C(=O)N2[C@H]1C(=O)O [AMPICILLIN]	–	–	–	–	–	–	–	–	ED50 (Mus musculus [8]): 8.23 mg/kg; MIC50 (Streptococcus pneumoniae): 3.13 µg/mL (≈ 8.96 µM); MIC80 (Streptococcus pneumoniae): 3.13 µg/mL (≈ 8.96 µM); MIC90 (Streptococcus pneumoniae): 3.13 µg/mL (≈ 8.96 µM)
CC(=O)C[n+]1ccc(SCC2=C(C(=O)O)N3C(=O)[C@@H](NC(=O)/C(=N\OC4CCCC4)c4csc(N)n4)[C@H]3CO2)cc1.O=S(=O)([O-])O	0.39	0.78	0.39	6.25	6.25	0.2	0.78	0.2	ED50 (Mus musculus [13]): 2.76 mg/kg; ED50 (Mus musculus [7]): 0.18 mg/kg
C#CC[n+]1ccc(SCC2=C(C(=O)O)N3C(=O)[C@@H](NC(=O)/C(=N\OC4CCCC4)c4csc(N)n4)[C@H]3CO2)cc1.O=S(=O)([O-])O	0.39	1.56	0.39	6.25	6.25	0.2	1.56	0.1	–
Nc1nc(/C(=N/OC2CCCC2)C(=O)N[C@@H]2C(=O)N3C(C(=O)O)=C(CSc4cc[n+](CC(=O)c5ccccc5)cc4)OC[C@H]23)cs1.O=S(=O)([O-])O	1.56	1.56	1.56	25	12.5	0.2	3.13	0.39	–
CN[C@H](CC(C)C)C(=O)N[C@H]1C(=O)N[C@@H](CC(N)=O)C(=O)N[C@H]2C(=O)N[C@H]3C(=O)N[C@H](C(=O)N[C@H](C(=O)O)c4cc(O)cc(O)c4-c4cc3ccc4O)[C@H](O)c3ccc(c(Cl)c3)Oc3cc2cc(c3O[C@@H]2O[C@H](CO)[C@@H](O)[C@H](O)[C@H]2O[C@H]2C[C@](C)(N)[C@H](O)[C@H](C)O2)Oc2ccc(cc2Cl)[C@H]1O [VANCOMYCIN]	> 100	0.78 (≈ 0.538 µM)	> 100	> 100	0.78 (≈ 0.538 µM)	0.78 (≈ 0.538 µM)	> 100	3.13 (≈ 2.16 µM)	ED50 (Mus musculus [13]): 2.7 mg/kg; ED50 (Mus musculus [6]): 11.5 mg/kg; ED50 (Mus musculus [14]): 18.7 mg/kg; ED50 (Mus musculus [7]): 3.74 mg/kg; MIC50 (Staphylococcus aureus [11]): 1.56 µg/mL (≈ 1.08 µM); MIC80 (Staphylococcus aureus [11]): 1.56 µg/mL (≈ 1.08 µM); MIC90 (Staphylococcus aureus [11]): 1.56 µg/mL (≈ 1.08 µM); MIC (Staphylococcus aureus [12]): 0.78 µg/mL (≈ 0.538 µM); MIC (Staphylococcus aureus [15]): 0.78 µg/mL (≈ 0.538 µM)
Nc1nc(/C(=N/OC2CCCC2)C(=O)N[C@@H]2C(=O)N3C(C(=O)O)=C(CSc4cc[n+](CC(=O)N5CCOCC5)cc4)OC[C@H]23)cs1.O=S(=O)([O-])O	0.78	1.56	0.78	6.25	12.5	0.2	1.56	0.2	–
NC(=O)C[n+]1ccc(SCC2=C(C(=O)O)N3C(=O)[C@@H](NC(=O)/C(=N\OC4CCCC4)c4csc(N)n4)[C@H]3CO2)cc1.O=S(=O)([O-])O	0.2	1.56	0.2	3.13	6.25	0.1	1.56	0.05	–
CC(C)(C)C(=O)C[n+]1ccc(SCC2=C(C(=O)O)N3C(=O)[C@@H](NC(=O)/C(=N\OC4CCCC4)c4csc(N)n4)[C@H]3CO2)cc1.O=S(=O)([O-])O	1.56	1.56	1.56	25	6.25	0.2	3.13	0.39	–
CNC(=O)C[n+]1ccc(SCC2=C(C(=O)O)N3C(=O)[C@@H](NC(=O)/C(=N\OC4CCCC4)c4csc(N)n4)[C@H]3CO2)cc1.O=S(=O)([O-])O	0.78	1.56	0.39	12.5	6.25	0.2	1.56	0.2	ED50 (Mus musculus [13]): 2.27 mg/kg; ED50 (Mus musculus [7]): 0.18 mg/kg
Nc1nc(/C(=N/OC2CCCC2)C(=O)N[C@@H]2C(=O)N3C(C(=O)O)=C(CSc4cc[n+](CC(=O)N5CCC(O)CC5)cc4)OC[C@H]23)cs1.O=S(=O)([O-])O	1.56	3.13	0.78	12.5	25	0.2	3.13	0.39	–
C=CC[n+]1ccc(SCC2=C(C(=O)O)N3C(=O)[C@@H](NC(=O)/C(=N\OC4CCCC4)c4csc(N)n4)[C@H]3CO2)cc1.O=S(=O)([O-])O	0.39	0.78	0.39	6.25	6.25	0.1	1.56	0.05	–
C[n+]1ccc(SCC2=C(C(=O)O)N3C(=O)[C@@H](NC(=O)/C(=N\OC4CCCC4)c4csc(N)n4)[C@H]3CO2)cc1.O=S(=O)([O-])O	0.39	1.56	0.2	6.25	3.13	0.05	1.56	0.05	ED50 (Mus musculus [13]): 3.4 mg/kg; ED50 (Mus musculus [14]): 3.91 mg/kg; ED50 (Mus musculus [16]): 0.08 mg/kg; ED50 (Mus musculus [9]): 0.09 mg/kg; MIC (Staphylococcus aureus [15]): 6.25 µg/mL
CO[C@@]1(NC(=O)CSC(F)F)C(=O)N2C(C(=O)O)=C(CSc3nnnn3CCO)CO[C@@H]21 [FLOMOXEF]	0.1 (≈ 0.201 µM)	100 (≈ 201 µM)	0.1 (≈ 0.201 µM)	> 100	50 (≈ 101 µM)	0.39 (≈ 0.786 µM)	0.78 (≈ 1.57 µM)	0.39 (≈ 0.786 µM)	MIC50 (Enterococcus faecalis [5]): > 100 µg/mL; MIC80 (Enterococcus faecalis [5]): > 100 µg/mL; MIC90 (Enterococcus faecalis [5]): > 100 µg/mL; ED50 (Mus musculus [6]): 8.52 mg/kg; ED50 (Mus musculus [8]): 18.6 mg/kg; ED50 (Mus musculus [9]): 0.43 mg/kg; ED50 (Mus musculus [10]): > 200 mg/kg; MIC50 (Staphylococcus aureus [11]): 25 µg/mL (≈ 50.4 µM); MIC80 (Staphylococcus aureus [11]): 100 µg/mL (≈ 201 µM); MIC90 (Staphylococcus aureus [11]): 100 µg/mL (≈ 201 µM); MIC (Staphylococcus aureus [12]): 25 µg/mL (≈ 50.4 µM); MIC50 (Streptococcus pneumoniae): 3.13 µg/mL (≈ 6.3 µM); MIC80 (Streptococcus pneumoniae): 6.25 µg/mL (≈ 12.6 µM); MIC90 (Streptococcus pneumoniae): 6.25 µg/mL (≈ 12.6 µM)
CC(C)(C)NC(=O)C[n+]1ccc(SCC2=C(C(=O)O)N3C(=O)[C@@H](NC(=O)/C(=N\OC4CCCC4)c4csc(N)n4)[C@H]3CO2)cc1.O=S(=O)([O-])O	1.56	1.56	1.56	25	12.5	0.2	3.13	0.39	–
